Results from different studies.
Sample: plasma

With COc1ccc(F)cc1C(=O)NCc1ccc(-c2nn([C@@H](C)C(F)(F)F)c(N)c2C(N)=O)cc1 the Vd was 0.54 L/kg (male human; intravenous, 22 µg).
The Vd of N#Cc1cccc(-c2ccc3ncc(-c4cc(F)cc(F)c4)c(N4CCC(N)CC4)c3c2)c1O is reported as 220 L (human; intravenous, 50 µg).
With COc1ccc2c(c1)CN(C(=O)CCN1CCC(Cc3ccccc3)CC1)CC[S@@+]2[O-] the Vd was 46.3 L (male human; intravenous, 0.4 mg/kg, healthy volunteers).
The Vd/F of C=CC(=O)N1C[C@H](Nc2ncnc3[nH]ccc23)CC[C@@H]1C is reported as 183 L (human; oral, 30 mg).
With OC[C@H]1O[C@@H](c2cc(Cc3ccc(C4CC4)cc3)c(Cl)c3c2CCO3)[C@H](O)[C@@H](O)[C@@H]1O the Vd/F was 177 L (human; oral, 0.3 mg, single dose, fed).
The Vd/F of C[C@@H](Oc1ccc(S(C)(=O)=O)cc1C(=O)N1C[C@@H]2C[C@]2(c2cc(C(F)(F)F)on2)C1)C(F)(F)F is reported as 247 L (human; oral, 10 mg, single dose, fed).
CC(C)c1nc(N(C)S(C)(=O)=O)nc(-c2ccc(F)cc2)c1/C=C/[C@@H](O)C[C@@H](O)CC(=O)O gave a Vd/F of 8020 L (human; oral, 10 mg).
C=CC(=O)NC1CCN(c2ncc3ncnc(Nc4ccc(Oc5ccc6c(c5)ncn6C)c(C)c4)c3n2)CC1 gave a Vd of 391 L (male human; intravenous, 100 µg, single dose, healthy volunteers).
